This note sets out measurements from ChEMBL document CHEMBL3232837, “Synthesis and evaluation of new Hsp90 inhibitors based on a 1,4,5-trisubstituted 1,2,3-triazole scaffold” (J Med Chem, 2014).

One experiment deals with NCI-H460. In words: Cytotoxicity against human NCI-H460 cells assessed as growth inhibition after 72 hrs by SRB assay. Type of experiment: functional, cell-based. The following applies: NCI-H460, 72 h. In a few lines:
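NCI-H460 cells grown in RPMI-1640 with 10% heat-inactivated FBS, seeded at about 10% confluence and allowed 24 h recovery. Exposed to graded drug concentrations or solvent for 72 h. Surviving fraction measured by sulforhodamine B. IC50 is the concentration giving a 50% drop in cell number vs vehicle, from dose-response curve fitting; mean of n=4 with SD.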

Experiment [1] concerns the target Heat shock protein HSP 90-alpha (Homo sapiens, UniProt P07900). In words: Displacement of GM-FITC from full-length recombinant human Hsp90-alpha after 4 hrs by fluorescence polarization assay.

As for `CC(C)c1cc(-n2nncc2-c2ccc(CN3CCCC(O)C3)cc2)c(O)cc1O` (stereo not drawn), the 50% inhibitory concentration (IC50) in the experiment with NCI-H460 was 45 nM; in experiment [1], 37 nM.

Turning to `CCCCCCCNC(=O)c1nnn(-c2cc(C(C)C)c(O)cc2O)c1-c1ccc(CN2CCOCC2)cc1`, the results for the IC50 (with NCI-H460; in experiment [1]) were 45 nM and 33 nM, respectively.

Consider `CC(C)c1cc(-n2cc(-c3ccc(CN4CCN(c5ccccc5)CC4)cc3)nn2)c(O)cc1O`, for which the IC50 in the experiment with NCI-H460 was greater than 1000 nM; in experiment [1], 320 nM.

On to `CCNC(=O)c1nnn(-c2cc(C(C)C)c(O)cc2O)c1-c1ccc(CN2CC[C@H](N(C)C)C2)cc1`, for which the IC50 came to 85 nM in the experiment with NCI-H460 and 13 nM in experiment [1].

Take `CCNC(=O)c1nnn(-c2cc(C(C)C)c(O)cc2O)c1-c1ccc(CN2CCC(N(C)C)CC2)cc1`: the IC50 is 120 nM in the experiment with NCI-H460 and less than 5 nM in experiment [1].

Consider `CCNC(=O)c1nnn(-c2cc(C(C)C)c(O)cc2O)c1-c1ccc(CN2CCCCC2CCO)cc1` (stereo not drawn), for which the IC50 with NCI-H460 was found to be 110 nM; in experiment [1], 10 nM.

Turning to `CC(C)c1cc(-n2nncc2-c2ccc(CN3CCN(c4ccccc4)CC3)cc2)c(O)cc1O`, the half-maximal inhibitory concentration (IC50) in the experiment with NCI-H460 is 520 nM; in experiment [1], 36 nM.

Regarding `CCNC(=O)c1nnn(-c2cc(C(C)C)c(O)cc2O)c1-c1ccc(CN2CCC[C@@H](O)C2)cc1`, the IC50 in the experiment on NCI-H460 was found to be 52 nM; in experiment [1], 30 nM.

With `CCNC(=O)c1nnn(-c2cc(C(C)C)c(O)cc2O)c1-c1ccc(CN(CC)CCO)cc1`, the IC50 in the experiment with NCI-H460 was 56 nM; in experiment [1] it was less than 5 nM.

As to `CCNC(=O)c1nnn(-c2cc(C(C)C)c(O)cc2O)c1-c1ccc(CN2CCN(C)CC2)cc1`, the results for the IC50 (in the experiment on NCI-H460; in experiment [1]) were 47 nM and less than 5 nM, respectively.

For the compound `CC(C)c1cc(-n2nnc(C(=O)NC3CCCCC3)c2-c2ccc(CN3CCOCC3)cc2)c(O)cc1O`, the IC50 in the experiment with NCI-H460 amounted to 46 nM; in experiment [1], 95 nM.

For `CC(C)c1cc(-n2nnc(C(=O)N[C@H](C(=O)O)C(C)C)c2-c2ccc(CN3CCOCC3)cc2)c(O)cc1O`, the IC50 was greater than 1000 nM with NCI-H460 and 181 nM in experiment [1].

`CC(C)c1cc(-n2cc(-c3ccc(CN4CCN(Cc5ccccc5)CC4)cc3)nn2)c(O)cc1O`: the half-maximal inhibitory concentration (IC50) is greater than 1000 nM in the experiment with NCI-H460 and 295 nM in experiment [1].

Consider `CC(C)c1cc(-n2nncc2-c2ccc(CN3CCOCC3)cc2)c(O)cc1O`, for which the results for the 50% inhibitory concentration (IC50) (with NCI-H460; in experiment [1]) were 150 nM and 35 nM, respectively.

Take `CCNC(=O)c1nnn(-c2cc(C(C)C)c(O)cc2O)c1-c1ccc(CNCCCN(CC)CC)cc1`: the values for the IC50 (in the experiment with NCI-H460; in experiment [1]) were 412 nM and 12 nM, respectively.

As to `CCNC(=O)c1nnn(-c2cc(C(C)C)c(O)cc2O)c1-c1ccc(CNC2CCCCC2)cc1`, the concentration for half-maximal inhibition (IC50) was 15 nM with NCI-H460 and 6.8 nM in experiment [1].

As to `CC(C)c1cc(-n2nncc2-c2ccc(CN3CCN(Cc4ccccc4)CC3)cc2)c(O)cc1O`, the concentration for half-maximal inhibition (IC50) in the experiment with NCI-H460 stood at 180 nM; in experiment [1] it was 27 nM.

Take `CCNC(=O)c1nnn(-c2cc(C(C)C)c(O)cc2O)c1-c1ccc(CN2CCNCC2)cc1`: the values for the half-maximal inhibitory concentration (IC50) (in the experiment with NCI-H460; in experiment [1]) were 250 nM and less than 5 nM, respectively.

For `CCNC(=O)c1nnn(-c2cc(C(C)C)c(O)cc2O)c1-c1ccc(CN2CCC[C@H](O)C2)cc1`, the figures for the IC50 (in the experiment on NCI-H460; in experiment [1]) were 70 nM and 23 nM, respectively.

For `CC(C)c1cc(-n2nnc(C(=O)NCCCl)c2-c2ccc(CN3CCOCC3)cc2)c(O)cc1O`, the concentration for half-maximal inhibition (IC50) came to 4.3 nM in the experiment on NCI-H460 and 17 nM in experiment [1].

As for `CCNC(=O)c1nnn(-c2cc(C(C)C)c(O)cc2O)c1-c1ccc(CN2CCCC2)cc1`, the values for the IC50 (with NCI-H460; in experiment [1]) were 3 nM and less than 5 nM, respectively.

For the compound `CC(C)c1cc(-n2nnc(C(=O)N3CCOCC3)c2-c2ccc(CN3CCOCC3)cc2)c(O)cc1O`, the half-maximal inhibitory concentration (IC50) is greater than 1000 nM in the experiment on NCI-H460 and 270 nM in experiment [1].

Turning to `CCNC(=O)c1nnn(-c2cc(C(C)C)c(O)cc2O)c1-c1ccc(Cn2ccnc2)cc1`, the half-maximal inhibitory concentration (IC50) came out at 28 nM in the experiment on NCI-H460 and 23 nM in experiment [1].

As for `CCNC(=O)c1nnn(-c2cc(C(C)C)c(O)cc2O)c1-c1ccc(CNC2CCN(C)CC2)cc1`, the concentration for half-maximal inhibition (IC50) in the experiment on NCI-H460 is greater than 1000 nM; in experiment [1], 32 nM.
